Measurements pooled from the literature.
Compare with care: the assays were run in different laboratories.
Target: MAP kinase-activated protein kinase 5 (MAPKAPK5, Homo sapiens, UniProt Q8IW41)

COc1ccc(COc2ccc(Cc3cnc(N)nc3N)cc2OC)cc1
remaining signal (cell-free assay; 0.5 µM): 87.5%

Cc1cc(-n2nc(Cc3cc(F)cc(C(F)(F)F)c3)nc2C)ccc1C(N)=O
remaining binding (cell-free assay, competition with immobilised ligand; 1 µM): 100%

CNc1cccc2cc(C(=O)Nc3ccc(C(=O)O)cc3)c(=O)[nH]c12
inhibition (enzyme activity, inhibitor; 10 µM): 20%

Cc1cc(C)c(-n2ccn3nc(-c4cccnc4)cc23)cc1NC(=O)c1cc(C#N)cc(S(F)(F)(F)(F)F)c1
remaining binding (cell-free assay, competition with immobilised ligand; 0.1 µM): 91.7%

Nc1ncnc2occ(-c3ccc(NC(=O)Nc4cc(C(F)(F)F)ccc4F)cc3)c12
remaining signal (cell-free assay, inhibitor; 20 µM): 58%

CN([C@@H]1CCc2c(CC(=O)O)c3cc(S(C)(=O)=O)ccc3n2C1)S(=O)(=O)c1ccc(F)cc1
remaining binding (cell-free assay, competition with immobilised ligand; 1 µM): 100%

CC(C)(C)c1nc(-c2cccc(NS(=O)(=O)c3c(F)cccc3F)c2F)c(-c2ccnc(N)n2)s1
remaining activity (enzyme activity, inhibitor, radiometric; 1 µM): 37%

Cc1ccc(Nc2nccc(N(C)c3ccc4c(C)n(C)nc4c3)n2)cc1S(N)(=O)=O
inhibition (enzyme activity, inhibitor; 10 µM): 4%

C[C@H](c1ccc(F)cc1)N(Cc1cccc(C(=O)O)c1)C(=O)c1cnc2ccccc2c1
remaining binding (cell-free assay, competition with immobilised ligand; 1 µM): 96%

C[C@@H]1CCN(C(=O)CC#N)C[C@@H]1N(C)c1ncnc2[nH]ccc12
remaining signal (cell-free assay, inhibitor; 0.5 µM): 97.3%

Oc1cccc(-c2nc(N3CCOCC3)c3oc4ncccc4c3n2)c1
remaining activity (enzyme activity, inhibitor; 10 µM): 77%

Cc1ccc(C(=O)Nc2ccc(CN3CCN(C)CC3)c(C(F)(F)F)c2)cc1C#Cc1cnc2cccnn12
remaining activity (enzyme activity, inhibitor; 23.5 nM): 84%

COc1cc2ncnc(Nc3ccc(Oc4ccccc4)cc3C)c2cc1OC
inhibition (enzyme activity, inhibitor; 1 µM): 3%

CN(c1ncccc1CNc1nc(Nc2ccc3c(c2)CC(=O)N3)ncc1C(F)(F)F)S(C)(=O)=O
inhibition (enzyme activity, inhibitor; 1 µM): 0%

CC(C)c1ccc(NC(=O)c2cccs2)c(-c2nc3ccccc3[nH]c2=O)c1
activity vs control (enzyme activity, inhibitor; 1 µM): 106%

Cn1cnc(Br)c1C1=CN(c2ncnc3[nH]cnc23)CCS1
inhibition (enzyme activity, inhibitor, radiometric; 2 µM): 15.2%

C[C@H](NC(=O)c1cnc2n1[C@](C)(Cc1ccc(C#N)cc1)C(=O)N2c1cc(Cl)c(F)c(Cl)c1)C(=O)NC1(c2ccccn2)CC1
remaining binding (cell-free assay, competition with immobilised ligand; 1 µM): 96%

Nc1nc(NC2CCCCC2)sc1C(=O)c1ccccc1
remaining activity (enzyme activity, inhibitor; 10 µM): 96%
